Reference: ChEMBL document CHEMBL1153425, “Inhibitory effects of sesquiterpene lactones isolated from Eupatorium chinense L. on IgE-mediated degranulation in rat basophilic leukemia RBL-2H3 cells and passive cutaneous anaphylaxis reaction in mice” (Bioorg Med Chem, 2009)
Calls of active or inactive are those of the source. The rule behind the calls is not given here.

How the values were obtained:
RBL-2H3 [1] = assay: Inhibition of DNP/BSA-stimulated ERK1/2 phosphorylation in IgE-sensitized rat RBL2H3 cells after 10 mins by Western blot; assay type: functional, cell-based
Method in brief: (§1)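 Compound-treated, IgE-sensitized RBL-2H3 cells are stimulated with DNP-BSA for 10 min and lysed in RIPA buffer with protease and phosphatase inhibitors. Lysate (20 µg protein) is run on SDS-PAGE and blotted to PVDF. Membranes are blocked with 5% milk/TPBS and probed with primary antibodies, then […] secondaries. Detection is by ECL chemiluminescence.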

RBL-2H3 [2] = assay: Inhibition of DNP/BSA-stimulated JNK1/2 phosphorylation in IgE-sensitized rat RBL2H3 cells after 10 mins by Western blot; assay type: functional, cell-based; method in brief: as §1
RBL-2H3 [3] = assay: Inhibition of DNP/BSA-stimulated p38MAPK phosphorylation in IgE-sensitized rat RBL2H3 cells after 10 mins by Western blot; assay type: functional, cell-based; method in brief: as §1
RBL-2H3 [4] = assay: Inhibition of DNP/BSA-stimulated ratio of phospho-Akt to total-Akt level in IgE-sensitized rat RBL2H3 cells after 10 mins by Western blot; assay type: functional, cell-based; method in brief: as §1
RBL-2H3 [5] = assay: Inhibition of DNP/BSA-stimulated intracellular ROS release in IgE-sensitized rat RBL2H3 cells at 10 uM after 30 mins using CM-H2DCF-DA probe by fluorimetry; assay type: functional, cell-based
Method in brief: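 IgE-sensitized RBL-2H3 cells (5×10^4/well) are loaded with 10 µM CM-H2DCF-DA for 30 min at 37 °C and washed with PBS. They are then exposed 30 min to 10 µM compound and stimulated with DNP-BSA (10 µg/ml). DCF fluorescence is read at ex 490/em 530 nm.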

[6] = tested on: Radical scavenging activity; assay: Antioxidant activity assessed as DPPH-radical scavenging activity at 10 uM; assay type: functional
RBL-2H3 [7] = assay: Inhibition of DNP/BSA-stimulated beta-hexosamonidase release in IgE-sensitized rat RBL2H3 cells at 5 to 10 uM after 30 mins by colorimetry; assay type: functional, cell-based
Method in brief: (§2)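 RBL-2H3 cells are plated at 5×10^5 cells/ml, cultured 1 h, then sensitized 24 h with mouse anti-DNP IgE (0.45 µg/ml). After washes, cells sit in Siraganian buffer (pH 7.2; 5.6 mM glucose, 1 mM CaCl2, 0.1% BSA) at 37 °C for 10 min. They are pretreated with 5 or 10 µM compound at 37 °C for 30 min, then challenged with DNP-BSA (10 µg/ml) for 10 min. The reaction is stopped on ice and supernatant taken. Read-outs: β-hexosaminidase by 1 mM p-nitrophenyl-N-acetyl-β-D-glucosaminide in citrate pH 4.5, 37 °C 1 h, A405; histamine by n-butanol/chloroform extraction and o-phthalaldehyde fluorescence (ex 360/em 450), expressed as % inhibition relative to positive and negative controls. Values are mean ± SEM, n=10.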

RBL-2H3 [8] = assay: Inhibition of DNP/BSA-stimulated histamine release in IgE-sensitized rat RBL2H3 cells at 5 to 10 uM after 30 mins by fluorimetry; assay type: functional, cell-based; method in brief: as §2
RBL-2H3 [9] = assay: Inhibition of A-23187-stimulated beta-hexosamonidase release in IgE-sensitized rat RBL2H3 cells at 5 to 10 uM after 30 mins; assay type: functional, cell-based
RBL-2H3 [10] = assay: Inhibition of DNP/BSA-stimulated intracellular calcium release in IgE-sensitized rat RBL2H3 cells at 10 uM after 30 mins by fluorimetry; assay type: functional, cell-based
Method in brief: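 IgE-sensitized (0.45 µg/ml anti-DNP IgE, 24 h) RBL-2H3 cells at 5×10^4/well are loaded with Fluo-3 AM for 1 h. They are then incubated 30 min in loading buffer containing 10 µM compound. Ca2+ change after DNP-BSA (10 µg/ml) is read by fluorescence plate reader, ex 490/em 530 nm. Values are mean ± SEM, n=32.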

SMILES | Activity (RBL-2H3 [1]) | Activity (RBL-2H3 [2]) | Activity (RBL-2H3 [3]) | Activity (RBL-2H3 [4]) | Activity (RBL-2H3 [5]) | Activity [6] | Activity (RBL-2H3 [7]) | Activity (RBL-2H3 [8]) | Activity (RBL-2H3 [9]) | Activity (RBL-2H3 [10])
C=C1C(=O)O[C@H]2/C=C(/C)[C@@H](OC(C)=O)C/C=C(\CO)C[C@@H](OC(=O)C(C)CC)[C@@H]12 (stereo not given in full) | inactive | inactive | Active | Active | inactive | inactive |  |  |  | 
C=C1C(=O)O[C@@H]2/C=C(/C)[C@@H](OC(C)=O)C[C@H]3O[C@]3(C)C[C@@H](OC(=O)/C(=C/C)CO)[C@@H]12 | inactive | inactive | Active | Active | inactive | inactive |  |  |  | 
C=C1C(=O)O[C@@H]2/C=C(\C)C[C@H](O)/C=C(\C)C[C@@H](OC(=O)/C(=C\C)CO)[C@@H]12 | inactive | inactive | Active | Active | inactive | inactive | Active | Active | Active | Active
C=C1C(=O)O[C@H]2/C=C(/C)[C@H](OC(C)=O)C[C@@H]3O[C@]3(C)C[C@@H](OC(=O)/C(=C/C)CO)[C@@H]12 | inactive | inactive | Active | Active | inactive | inactive |  |  |  | 
C=C1C(=O)O[C@@H]2/C=C(\C)[C@@H](O)C/C=C(\C)C[C@@H](OC(=O)/C(=C\C)CO)[C@@H]12 | inactive | inactive | Active | Active | inactive | inactive |  |  |  | 
C=C1C(=O)O[C@H]2/C=C(/C)[C@@H](OC(C)=O)C/C=C(\C)C[C@@H](OC(=O)/C(=C/C)CO)[C@@H]12 | inactive | inactive | Active | Active | inactive | inactive |  |  |  | 
C=C1C(=O)O[C@@H]2/C=C(\C)[C@@H](O)C/C=C(/C=O)C[C@@H](OC(=O)C(C)CC)[C@@H]12 (stereo not given in full) | inactive | inactive | Active | Active | inactive | inactive | Active | Active | Active | Active
